≈ marks a conversion by molar mass, not a printed value.

For two compounds, MIC, ED50 and Min concentration results are on record in ChEMBL document CHEMBL1123422, “1-Ethyl-7-[3-[(ethylamino)methyl]-1-pyrrolidinyl]-6,8-difluoro-1,4- dihydro-4-oxo-3-quinoline-carboxylic acid. New quinolone antibacterial with potent gram-positive activity” (1986).

Assay [1] has as its system Escherichia coli. The assay can be described thus: (§1) Compound was tested for inhibition of the gram-negative organism Escherichia coli vogel. Type of assay: functional. The gist of the method: (§2)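 MICs read in standard microdilution (microtitration) format against a panel of 10 bacterial organisms; values in µg/mL.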
For assay [2], the system named is Providencia rettgeri. The assay can be described thus: (§3) Compound was tested for inhibition of the gram-negative organism Providencia rettgeri H1771. It is filed as functional. The method, boiled down: as §2
The subject of assay [3] is Staphylococcus aureus. Put plainly: (§4) Compound was tested for inhibition of the […] organism […] H228. Type of assay: functional. The method, boiled down: as §2
The subject of assay [4] is Klebsiella pneumoniae. The assay can be described thus: (§5) Compound was tested for inhibition of the gram-negative organism Klebsiella pneumoniae MGH-2. It is filed as functional. The gist of the method: as §2
Assay [5] concerns Mus musculus. Put plainly: Compound was evaluated for protective dose against the Streptococcus pneumoniae SV-1 lethal infection following po administration. Type of assay: functional. The settings on record: read-out: PD50. The gist of the method:
(§6)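 Female Charles River CD-1 mice (18–22 g) were challenged intraperitoneally with an estimated 100 median lethal dose in tryptic soy broth. Single doses, in a twofold rising series, were given at the same time as challenge: subcutaneously as aqueous solution, or orally by gavage in 5% gum acacia. Survival in groups of eight mice per dose gave PD50 (mg/kg) by log probit.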

In assay [6] the test system is Enterobacter cloacae. The assay can be described thus: Compound was tested for inhibition of the gram-negative organism […] HA 2646. It is filed as functional.
Assay [7] has as its system Streptococcus pneumoniae. Put plainly: (§7) Compound was tested for inhibition of the […] organism Streptococcus pneumoniae SV-1. It is filed as functional. The gist of the method: as §2
Assay [8] concerns Mus musculus. The assay can be described thus: Compound was evaluated for protective dose against the Escherichia coli vogel lethal infection following peroral administration in mouse. It is filed as functional. The conditions noted are these: po, read-out: PD50. The method, boiled down: (§8)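 Acute lethal systemic infection in female Charles River CD-1 mice (18–22 g), challenged intraperitoneally with an estimated 100 median lethal dose in 5% hog gastric mucin. Single doses in a twofold rising series were given with the challenge, sc as aqueous solution or po by gavage in 5% gum acacia. PD50 (mg/kg) was estimated by log probit from survival of eight mice per dose.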

Assay [9] deals with DNA gyrase (Escherichia coli) (UniProt P0AES6+P0AES4). The assay can be described thus: Inhibition of DNA gyrase of Escherichia coli H560 cells. The gist of the method:
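DNA gyrase purified from Escherichia coli H560 cells. Cleavage assay: drug-gyrase-DNA complex denatured, converting closed circular DNA to linear DNA. Linear DNA resolved by gel electrophoresis and stained with ethidium bromide. Value is the minimum drug concentration (µg/mL) giving linear DNA at an intensity relative to oxolinic acid at 10 µg/mL. Aqueous drug stocks made up in 0.1 N NaOH or KOH.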

Assay [10] deals with Mus musculus. The assay can be described thus: Compound was evaluated for protective dose against the Escherichia coli vogel lethal infection following sc administration in mouse. Type of assay: functional. The settings on record: read-out: PD50. The method, boiled down: as §8
Assay [11] relates to Mus musculus. Put plainly: Compound was evaluated for protective dose against the […] UC-76 lethal infection following po administration in mouse. It is filed as functional. The conditions noted are these: read-out: PD50. The method, boiled down:
as §8

Assay [12] concerns Streptococcus pyogenes. The assay can be described thus: (§9) Compound was tested for inhibition of the […] organism Streptococcus pyogenes C203. Type of assay: functional. The gist of the method:
as §2

For assay [13], the system named is Staphylococcus aureus. Put plainly: (§10) Compound was tested for inhibition of the […] organism […] UC-76. It is filed as functional. The method, boiled down:
as §2

Assay [14] has as its system Pseudomonas aeruginosa. Put plainly: (§11) Compound was tested for inhibition of the gram-negative organism Pseudomonas aeruginosa UI-18. Type of assay: functional. The gist of the method: as §2
Assay [15] deals with Mus musculus. The assay can be described thus: Compound was evaluated for protective dose against Streptococcus pneumoniae SV-1 lethal infection following sc administration. It is filed as functional. The settings on record: read-out: PD50. The gist of the method:
as §6

The subject of assay [16] is Escherichia coli. The assay can be described thus: (§12) Compound was tested for inhibition of the gram-negative organism Escherichia coli H560. It is filed as functional. The gist of the method: as §2
For assay [17], the system named is Enterococcus faecalis. The assay can be described thus: (§13) Compound was tested for inhibition of the […] organism Streptococcus faecalis MGH-2. Type of assay: functional. The gist of the method: as §2
In assay [18] the test system is Mus musculus. Put plainly: Compound was evaluated for protective dose against the […] UC-76 lethal infection following sc administration in mouse. It is filed as functional. The conditions noted are these: read-out: PD50. The method, boiled down:
as §8

The test system of assay [19] is Staphylococcus aureus. Described as §4. It is filed as functional. The source holds these as a separate data set.
Assay [20] relates to Providencia rettgeri. Described as §3. Type of assay: functional. This is another data set of the same source.
Assay [21] relates to Escherichia coli. The description is as §1. Type of assay: functional. The source holds these as a separate data set.
Assay [22] deals with Pseudomonas aeruginosa. The description is as §11. It is filed as functional. The source holds these as a separate data set.
Assay [23] has as its system Klebsiella pneumoniae. The assay is described as §5. It is filed as functional. This is another data set of the same source.
Assay [24] relates to Escherichia coli. The assay is described as §12. It is filed as functional. The source holds these as a separate data set.
Assay [25] has as its system Streptococcus pyogenes. The description is as §9. Type of assay: functional. The source holds these as a separate data set.
Assay [26] relates to Enterococcus faecalis. Described as §13. Type of assay: functional. The source holds these as a separate data set.
In assay [27] the test system is Streptococcus pneumoniae. The assay is described as §7. Type of assay: functional. This is another data set of the same source.
Assay [28] relates to Staphylococcus aureus. The assay is described as §10. It is filed as functional. This is another data set of the same source.
Assay [29] concerns Escherichia coli. Put plainly: Compound was tested for inhibition of target enzyme DNA gyrase obtained from Escherichia coli H560 cells. Type of assay: functional. The method, boiled down: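 Gyrase isolated from E. coli H560 cells. Drug-gyrase-DNA complex denatured, and closed circular DNA converted to linear DNA. Linear DNA resolved by gel electrophoresis and stained with ethidium bromide. Value is the minimum drug concentration (µg/mL) giving linear DNA at an intensity relative to oxolinic acid at 10 µg/mL. Aqueous drug stocks made in 0.1 N NaOH or KOH.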

In general, MIC refers to the lowest concentration found to suppress growth. Regarding `CCNCC1CCN(c2c(F)cc3c(=O)c(C(=O)O)cn(CC)c3c2F)C1` (stereo unspecified) [MERAFLOXACIN], the minimal inhibitory concentration (MIC) in assay [1] came to 0.1 µg/mL (≈ 0.264 µM); in assay [2] it was 0.4 µg/mL (≈ 1.05 µM); in assay [3], 0.1 µg/mL (≈ 0.264 µM); in [4], 0.2 µg/mL (≈ 0.527 µM); in assay [6], 0.2 µg/mL (≈ 0.527 µM); in [7], 0.1 µg/mL (≈ 0.264 µM). The MIC in assay [12] was found to be 0.1 µg/mL (≈ 0.264 µM); in [13], 0.05 µg/mL (≈ 0.132 µM); in assay [14], 1.6 µg/mL (≈ 4.22 µM); in assay [16], 0.1 µg/mL (≈ 0.264 µM); in [17] it was 0.1 µg/mL (≈ 0.264 µM). In addition, the ED50 in assay [5] was 20 mg/kg; in assay [8], 12 mg/kg; in [10] it was 1.7 mg/kg; in assay [11], 2.8 mg/kg; in assay [15] it was 4.4 mg/kg; in assay [18] it was 1.6 mg/kg. In assay [9], this compound registered a Min concentration of 2.5 µg/mL.
Turning to `CCn1cc(C(=O)O)c(=O)c2cc(F)c(N3CCNCC3)cc21` [NORFLOXACIN], the minimum inhibitory concentration (MIC) in assay [19] was determined as 0.8 µg/mL (≈ 2.51 µM); in assay [20] it was 0.025 µg/mL (≈ 0.0783 µM); in assay [21] it was 0.025 µg/mL (≈ 0.0783 µM); in assay [22] it was 0.2 µg/mL (≈ 0.626 µM); in [23], 0.05 µg/mL (≈ 0.157 µM); in [24] it was 0.1 µg/mL (≈ 0.313 µM). Moreover, the MIC came out at 0.1 µg/mL (≈ 0.313 µM) in [6]; 0.8 µg/mL (≈ 2.51 µM) in [25]; 1.6 µg/mL (≈ 5.01 µM) in assay [26]; 1.6 µg/mL (≈ 5.01 µM) in assay [27]; 0.05 µg/mL (≈ 0.157 µM) in assay [28]; 1 µg/mL (≈ 3.13 µM) in assay [29]. In addition, the ED50 in assay [5] was 150 mg/kg; in assay [8] it was 4 mg/kg; in [10], 1 mg/kg; in [11] it was 23 mg/kg; in assay [15], greater than 100 mg/kg; in [18], 15 mg/kg.
